Test results as given in PubChem BioAssay.
Results filed as inconclusive are left out.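 How the source made its calls, unless noted: active means viability increase at or above a cutoff of the median across tested compounds plus 3 SD (cut at about 8.5% in these data, passing the limit was not always enough); inconclusive means some gains above the cutoff, reason not given; inactive means the rest.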

Key:
[1] = OD615 S. cerevisiae growth inhibition, permissive medium, pilot counter-assay, permissive growth control for S. cerevisiae lifespan shortening project (AID 705;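 active means growth inhibition above 25% in both replicates, a cutoff set 3 SD above the mean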); settings: OD615, 24 h, at 10 µM, stronger effect = higher value
In short: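 System: engineered DeaD yeast; Medium: permissive raffinose/galactose medium; Compound dosing: 10 µM single dose, 0.25% DMSO; Incubation: 4 h cell pre-growth, 24 h exposure at 30 °C; Technique: OD at 615 nm; Evaluation: growth inhibition from lowered OD615 after 24 h.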

[2] = Restrictive medium S. cerevisiae growth inhibition, OD615, pilot screen of yeast lifespan reduction project, restrictive growth control (AID 706;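 active means growth inhibition above a set limit, 3 SD over mean compound inhibition, in both replicates, cut at about 43% in these data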;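 further: modified DeaD lifespan yeast strain shifted to restrictive glucose medium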); settings: OD615, 48 h, at 10 µM, stronger effect = higher value
In short: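 Material: modified S. cerevisiae; buffer or medium: CSMM-D glucose medium; doses: one concentration, 10 µM final, 0.25% DMSO; incubation: 48 h compound exposure at 30 °C; detection: optical density at 615 nm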

[3] = viability gain of MRP-1-high H69AR cells under doxorubicin, pilot screen, MRP-1 activator project, CellTiter-Glo, duplicate (AID 807); settings: H69AR viability with doxorubicin, CellTiter-Glo luminescence; at 10 µM; stronger effect = higher value;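 further: compound pretreatment 18-22 h then 72 h combined with doxorubicin; 0% = doxorubicin alone and 100% = vehicle without doxorubicin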
[4] = growth suppression of beta-catenin knockout HCT116, pilot screen, human colon tumor cells (AID 823;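 active means cell viability at or below a set limit in both duplicate runs, the limit being the all-compound median minus 4 SD, cut at about 23% in these data, passing the limit was not always enough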;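 further: 0% = wells killed by 20 µM Hyamine and 100% = untreated DMSO cell wells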); settings: CellTiter-Glo, 60 h, at 10 µM, stronger effect = lower value
[5] = growth suppression of PTEN-deleted HCT116, pilot screen, cell-based, HCT116 clonal line, CellTiter-Glo (AID 824;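 active means viability at or below 27.92% in each of two runs, the all-compound median minus 4 SD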;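 further: 0% = 20 µM Hyamine control and 100% = vehicle cell control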); settings: 60 h, at 10 µM, stronger effect = lower value
[6] = inhibitors of the yeast RAM network, pilot screen, dse1pr::URA3 reporter, 5-FOA selection (AID 869;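 active means inhibition over a set limit, the all-compound mean plus 3 SD, in both replicate runs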;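 further: 0% = DMSO wells with no growth and 100% = 10 µM 1-NA-PP1 with full growth; RAM network block rescues cells from 5-FOA so hits raise OD615 growth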); settings: S. cerevisiae dse1pr::URA3 5-FOA growth, OD615, 2 d; at 10 µM; stronger effect = higher value; strain carries analog-sensitive mutant Cbk1 kinase
[7] = RAM signaling pathway blockade in yeast – S. cerevisiae, Pdr1DBD-CYC8 efflux-inhibited sensitized strain, primary screen (AID 1298;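 active means RAM network inhibition above 8.4% in each of two replicates, 3 SD over the compound average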;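 further: 0% = DMSO untreated cells without growth and 100% = 10 µM 1-NA-PP1 full growth; higher means more yeast growth rescued from 5-FOA killing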); settings: S. cerevisiae cbk1-as DSE1-URA3 strain, 5-FOA growth OD615, 2 d; at 50 µM; stronger effect = higher value

Cn1c(C(=O)NCCCN2CCCC2=O)cc2c(=O)n(C)c3ccccc3c21
inactive: growth inhibition [1] -6.28% | growth inhibition [2] -1.63% | viability increase [3] -4.16% | viability [4] 108% | viability [5] 94.4% | inhibition [6] 1.69% | RAM network inhibition [7] 0.06%

Cc1nn(CCCC(=O)N2CCc3ccccc3C2)c(=O)c2cc3sccc3n12
inactive: growth inhibition [1] -4.89% | growth inhibition [2] -14.2% | viability increase [3] -1.17% | viability [4] 97% | viability [5] 88.1% | inhibition [6] 1.39% | RAM network inhibition [7] 0.42%

Cc1oc(-c2ccc(Cl)cc2)nc1CN1CCC(C(=O)NCCCN2CCCC2=O)CC1
inactive: growth inhibition [1] -13.4% | growth inhibition [2] -11.7% | viability increase [3] -2.67% | viability [4] 93.1% | viability [5] 89% | inhibition [6] 1.76% | RAM network inhibition [7] 4.34%

CCOC(=O)CC(=O)Nc1ccc(Br)cc1C(=O)O
inactive: growth inhibition [1] -18.4% | growth inhibition [2] -18.8% | viability increase [3] 1.24% | viability [4] 101% | viability [5] 97.2% | inhibition [6] 2.16% | RAM network inhibition [7] 7.52%

CCn1cc(C(=O)NCCCN2CC(C)CC(C)C2)c(=O)c2cc(S(=O)(=O)N(C)C)ccc21 (configuration not stated)
inactive: growth inhibition [1] -10.3% | growth inhibition [2] -19.1% | viability increase [3] -2.78% | viability [4] 96% | viability [5] 98.7% | inhibition [6] 0.88% | RAM network inhibition [7] -0.73%

COc1ccccc1N1CCN(C(CNS(=O)(=O)c2cccs2)c2cccnc2)CC1 (configuration not stated)
inactive: growth inhibition [1] -6.17% | growth inhibition [2] -25.5% | viability increase [3] -3.42% | viability [4] 87.8% | viability [5] 79.1% | inhibition [6] 1.8% | RAM network inhibition [7] 5.16%

Cc1cccc(C)c1NC(=O)C1(N(Cc2ccco2)C(=O)CC2NC(=O)NC2=O)CCCCC1 (configuration not stated)
inactive: growth inhibition [1] -7.47% | growth inhibition [2] -10.5% | viability increase [3] -2.27% | viability [4] 92.7% | viability [5] 93.9% | inhibition [6] 1.23% | RAM network inhibition [7] 0.68%

CCc1c(C)sc(NC(=O)c2cc(C3CC3)on2)c1C#N
inactive: growth inhibition [1] -7.33% | growth inhibition [2] 15% | viability increase [3] 1.11% | viability [4] 99% | viability [5] 102% | inhibition [6] 3.36% | RAM network inhibition [7] -0.84%

O=C(COC(=O)c1cccs1)Nc1ccccc1
inactive: growth inhibition [1] -5.3% | growth inhibition [2] 0.975% | viability increase [3] -0.14% | viability [4] 96.7% | viability [5] 97.1% | inhibition [6] 1.56% | RAM network inhibition [7] 0.11%

COc1ccc(-c2nnnn2C)cc1S(=O)(=O)NCCc1ccccc1
inactive: growth inhibition [1] -8.48% | growth inhibition [2] 2.52% | viability increase [3] 0.12% | viability [4] 97.5% | viability [5] 104% | inhibition [6] 1% | RAM network inhibition [7] 3.03%

CCOc1ccc(C2c3c(oc4ccccc4c3=O)C(=O)N2CCCN2CCOCC2)cc1OCC (configuration not stated)
inactive: growth inhibition [1] -14% | growth inhibition [2] -31.3% | viability increase [3] -4.89% | viability [4] 102% | viability [5] 88.6% | inhibition [6] 0.48% | RAM network inhibition [7] 1.21%

C=CCNc1oc(COc2ccc(C)cc2)nc1C#N
inactive: growth inhibition [1] -7.16% | growth inhibition [2] 1.92% | viability increase [3] 4.36% | viability [4] 99.1% | viability [5] 97.3% | inhibition [6] 1.18% | RAM network inhibition [7] -0.52%

c1ccc2c(c1)CCN(c1nc3ccccc3n3cnnc13)C2
inactive: growth inhibition [1] -1.93% | growth inhibition [2] 10.2% | viability increase [3] -8.63% | viability [4] 65.1% | viability [5] 68.9% | inhibition [6] 0.5% | RAM network inhibition [7] -0.31%

CCOC(=O)c1ccc(NC(=O)NS(=O)(=O)c2ccc(C)cc2)cc1
inactive: growth inhibition [1] -7.83% | growth inhibition [2] -3.95% | viability increase [3] -1.46% | viability [4] 105% | viability [5] 94% | inhibition [6] 3.13% | RAM network inhibition [7] 6.08%

COc1ccc(-c2nnc(SCC(=O)N3CCN(c4ccccc4)CC3)o2)cc1OC
inactive: growth inhibition [1] -7.28% | growth inhibition [2] 7.65% | viability increase [3] -6.37% | viability [4] 73.7% | viability [5] 90% | inhibition [6] 1.64% | RAM network inhibition [7] 1.67%

CSc1cccc(NC(=O)CN(c2cc(C)ccc2C)S(C)(=O)=O)c1
inactive: growth inhibition [1] -4.02% | growth inhibition [2] -2.52% | viability increase [3] -3.54% | viability [4] 77.4% | viability [5] 79.8% | inhibition [6] -0.95% | RAM network inhibition [7] 1.46%

COc1ccccc1NC(=O)Nc1ccnn1C1CCCCC1
inactive: growth inhibition [1] -7.38% | growth inhibition [2] -10.3% | viability increase [3] -0.89% | viability [4] 92.2% | viability [5] 94.1% | inhibition [6] 2.41% | RAM network inhibition [7] 0.5%

O=C(c1cccc(F)c1)N1CCN=C1SCc1cccnc1
inactive: growth inhibition [1] -2.18% | growth inhibition [2] 8.84% | viability increase [3] -0.35% | viability [4] 102% | viability [5] 96.3% | inhibition [6] 0.32% | RAM network inhibition [7] 0.89%

COc1ccccc1NC(=O)Cn1c(=O)n2nc(C)nc2c2ccccc21
inactive: growth inhibition [1] -11% | growth inhibition [2] -16.9% | viability increase [3] -4.08% | viability [4] 102% | viability [5] 90.3% | inhibition [6] 1.47% | RAM network inhibition [7] 2.31%

C1CCC(Nc2nnnn2C2CCCCC2)CC1
inactive: growth inhibition [1] -16.8% | growth inhibition [2] -16.1% | viability increase [3] -2.17% | viability [4] 90.4% | viability [5] 92.5% | inhibition [6] 1.41% | RAM network inhibition [7] 3.33%

CCSc1nnc2c(n1)OC(c1ccc(C(=O)O)cc1)N(C(C)=O)c1ccccc1-2 (configuration not stated)
inactive: growth inhibition [1] -10.1% | growth inhibition [2] -2.9% | viability increase [3] -1.34% | viability [4] 107% | viability [5] 100% | inhibition [6] 1.66% | RAM network inhibition [7] 2.35%

COCCn1c(CN2CC(C)CC(C)C2)nc2c1c(=O)n(C)c(=O)n2C (configuration not stated)
inactive: growth inhibition [1] 8.93% | growth inhibition [2] 9.36% | viability increase [3] 0.07% | viability [4] 90.4% | viability [5] 98.5% | inhibition [6] -0.14% | RAM network inhibition [7] -0.26%

O=C(Nc1ccccc1C(=O)N1CCN(Cc2ccccc2)CC1)c1ccccn1
inactive: growth inhibition [1] -4.94% | growth inhibition [2] -10.1% | viability increase [3] -2.39% | viability [4] 93.3% | viability [5] 96.2% | inhibition [6] -0.045% | RAM network inhibition [7] 6.33%

COc1cc(C(=O)Nc2ccc(N(C)C)cc2)cc(OC)c1OC
inactive: growth inhibition [1] -13.9% | growth inhibition [2] -11.7% | viability increase [3] -5.23% | viability [4] 82.2% | viability [5] 82.9% | inhibition [6] 1.14% | RAM network inhibition [7] 2.49%

N#CC1=C(SCC(N)=O)NC(=O)CC1c1ccccc1Cl (configuration not stated)
inactive: growth inhibition [1] -3.39% | growth inhibition [2] -17.1% | viability increase [3] -2.43% | viability [4] 98% | viability [5] 96.5% | inhibition [6] 0.635% | RAM network inhibition [7] -0.49%

CCOC(=O)C1CCCN(Cc2nc(N)nc(Nc3ccccc3OC)n2)C1 (configuration not stated)
inactive: growth inhibition [1] -0.44% | growth inhibition [2] -2.06% | viability increase [3] -3.66% | viability [4] 88.8% | viability [5] 83.4% | inhibition [6] 0.15% | RAM network inhibition [7] 0.43%

COc1ccc(OC)c(CCNC(=O)CN2C(=O)CC(C)(C)S(=O)(=O)c3ccccc32)c1
inactive: growth inhibition [1] -4.35% | growth inhibition [2] -14.1% | viability increase [3] -2.6% | viability [4] 101% | viability [5] 92.3% | inhibition [6] -0.045% | RAM network inhibition [7] 2.76%

CCOC(=O)c1oc2cc(O)ccc2c(=O)c1-c1ccccc1OC
inactive: growth inhibition [1] -11.6% | growth inhibition [2] -0.685% | viability increase [3] -1.98% | viability [4] 98.4% | viability [5] 92% | inhibition [6] -0.595% | RAM network inhibition [7] 5.56%

CC(=O)N1CCc2cc(C(=O)CN3CCCCC3)ccc21
inactive: growth inhibition [1] -6.58% | growth inhibition [2] -8.28% | viability increase [3] -2.19% | viability [4] 99% | viability [5] 94.7% | inhibition [6] 0.435% | RAM network inhibition [7] 1.91%

CCC/C(O)=C1\C(=O)CC(C)(C)CC1=NCCO
inactive: growth inhibition [1] 1.41% | growth inhibition [2] 11.1% | viability increase [3] -0.35% | viability [4] 91.9% | viability [5] 98.6% | inhibition [6] 2.65% | RAM network inhibition [7] 3.31%

COc1ccc(-c2[nH]ncc2-c2cnc(C)s2)c(O)c1
inactive: growth inhibition [1] -13.3% | growth inhibition [2] -13% | viability increase [3] -1.25% | viability [4] 99.2% | viability [5] 98.9% | inhibition [6] 2% | RAM network inhibition [7] 2.98%

Cc1nc2ccccc2c2oc(C(=O)NCc3ccc4c(c3)OCO4)cc12
inactive: growth inhibition [1] -5.28% | growth inhibition [2] -8.97% | viability increase [3] -0.55% | viability [4] 70.8% | viability [5] 80.8% | inhibition [6] 1.01% | RAM network inhibition [7] 5.03%

CCOC(=O)c1ccccc1NC(=O)CN(c1cccc(OC)c1)S(C)(=O)=O
inactive: growth inhibition [1] -7.1% | growth inhibition [2] -3.34% | viability increase [3] -5.04% | viability [4] 91.7% | viability [5] 83.3% | inhibition [6] 1.65% | RAM network inhibition [7] 4.56%

CC1(C)CC(=O)N(CC(=O)N2CCN(c3ncccn3)CC2)c2ccccc2S1(=O)=O
inactive: growth inhibition [1] -6.82% | growth inhibition [2] -9.5% | viability increase [3] 0.27% | viability [4] 102% | viability [5] 91.8% | inhibition [6] 0.48% | RAM network inhibition [7] -0.32%

CCN1C(=O)N(CC)C(O)(c2ccccc2)C1(O)c1ccccc1 (configuration not stated)
inactive: growth inhibition [1] -12.7% | growth inhibition [2] -8.41% | viability increase [3] -2.16% | viability [4] 97.1% | viability [5] 94.8% | inhibition [6] 2.12% | RAM network inhibition [7] 6.55%

Cc1cc(C)c2c(=O)[nH]n(C3CCOC(C)(C)C3)c2n1 (configuration not stated)
inactive: growth inhibition [1] -4.97% | growth inhibition [2] -0.145% | viability increase [3] -0.16% | viability [4] 107% | viability [5] 99.8% | inhibition [6] -0.37% | RAM network inhibition [7] 1.49%
